# Diaph act CS: activates diaphorase or chemically reduces, flagging diaphorase assay artifacts; Diaphorase/resazurin coupled assay, resorufin fluorescence, 16 min; active compounds read high; 1 = vehicle wells, 0 = NADH-free wells; activation factor at 20 µM; hit rate 0.005% among 190,000; AID 1229;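 active = diaphorase activity raised at least twofold by the compound at 20 µM; inactive = activation factor below 2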
#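 Assay system: bacterial diaphorase enzyme (C. kluyveri) / Input: enzyme 0.07 U/mL final / Medium: 50 mM HEPES pH 7.4 with 4.542 mM MgCl2, 0.005% Tween 20 / Doses: single compound dose of 20 µM, 1% DMSO final / Incubation: 16 min enzyme reaction, ambient temperature / Signal: fluorescence, excitation 544 nm and emission 590 nm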
# PMI act satM6P: increases human PMI activity with near-saturating mannose 6-phosphate; P34949; AID 1216; hit rate 0.34% among 190,000; coupled PMI enzyme assay, resazurin fluorescence, 20 min; active compounds read high; 1 = untreated enzyme, 0 = substrate-free blank; activation factor at 20 µM;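 active = activation factor of 2 or more at 20 µM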
# Target sequence (P34949 whole entry, looked up): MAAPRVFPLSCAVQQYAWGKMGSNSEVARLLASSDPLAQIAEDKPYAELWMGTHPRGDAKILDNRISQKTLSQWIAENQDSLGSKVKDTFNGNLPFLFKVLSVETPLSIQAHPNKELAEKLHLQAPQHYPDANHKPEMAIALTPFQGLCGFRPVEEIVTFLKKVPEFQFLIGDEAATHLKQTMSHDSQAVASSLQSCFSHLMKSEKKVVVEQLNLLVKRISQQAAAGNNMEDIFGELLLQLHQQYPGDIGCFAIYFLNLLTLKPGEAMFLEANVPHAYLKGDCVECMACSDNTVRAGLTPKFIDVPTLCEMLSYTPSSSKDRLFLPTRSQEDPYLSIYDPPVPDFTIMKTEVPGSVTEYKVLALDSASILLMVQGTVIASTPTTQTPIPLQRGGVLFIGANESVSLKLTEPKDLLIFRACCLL
#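 Material: human phosphomannose isomerase with PGI, G6PDH, diaphorase coupling enzymes; amount: PMI at 15 ng/mL final; also added: Mannose-6-phosphate 1.0 mM (near-saturating) plus 0.22 mM NADP+; incubation: enzyme reaction with compound 20 min at room temperature; signal: resorufin fluorescence (Ex 544/Em 590 nm) from resazurin via diaphorase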
# ROMK primary: modulators of human ROMK potassium channel | B-score at 10 µM | hit rate 2% among 130,000 | Tet-inducible ROMK, thallium flux fluorescence; actives lie on both sides | P48048;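 active = signal ratio slope over the read window, or its plate-corrected B-score, at least 3 SD from the plate mean, either direction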;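 note: B-score of the F/F0 ratio slope over 7 to 12 s after thallium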
# G6PDH counter: inhibits Leuconostoc G6PDH, flagging false hits in G6PDH-based assays; hit rate 0.12% among 200,000; inhibition, % at 5 µM; Purified L. mesenteroides G6PDH, diaphorase/resazurin coupled fluorescence, 45 min; in the data active = inhibition above about 50%
# PMI activator: phosphomannose isomerase (human) activation; purified human PMI, coupled resazurin fluorescence, 20 min; active compounds read high; 1 = vehicle control, 0 substrate-free wells; activation factor at 20 µM; hit rate 0.005% among 190,000; AID 1214;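 active = activation factor of 2 or more at 20 µM, relative to plate controls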
# Diaphorase inh: diaphorase inhibition or chemical oxidation counter-screen | diaphorase resazurin-to-resorufin fluorescence, NADH, 16 min; bacterial (C. kluyveri) enzyme, not human | hit rate 0.69% among 190,000 | inhibition, % at 20 µM;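 active = primary screen inhibition at 20 µM above a set limit, cut at about 50% in these data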;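 note: plate controls were DMSO with full reaction for no effect and wells lacking NADH for full effect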
#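 Benchmarks: positive control wells lacking NADH, neutral wells with DMSO only. System: bacterial diaphorase enzyme (C. kluyveri). Input: 0.14 U/mL diaphorase, enzyme working solution. Detection: resorufin fluorescence, excitation 544 nm, emission 590 nm. Times: 16-min room-temperature incubation before reading.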
# ROMK hit retest: retested hit modulating human ROMK potassium channel | shares compounds with ROMK primary | ROMK thallium flux, fluorescence ratio; active compounds read low | normalized thallium flux (F/F0 slope) at 10 µM | hit rate 54% among 3,000 | AID 1917;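 active = Flux at 10 µM at least 3 SD below or above vehicle control mean in one or both replicates; inconclusive = no clear call, values can overlap the other calls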
# The depositor's hits bear a star; ? = inconclusive; . = no result given. The list is not random: actives were taken first. Their share in the collection is about 2.2%.
SMILES,Diaph act CS,PMI act satM6P,ROMK primary,G6PDH counter,PMI activator,Diaphorase inh,ROMK hit retest
CSc1ccccc1NC(=O)CN1CCN(Cc2ccccc2)CC1,0.9,1,-3.1*,4,1,7,0.072
COc1ccc(NC(=O)CN2CCN(CC(=O)Nc3ccccc3Cl)CC2)cc1Cl,0.7,1.7,-0.32,1,1.3,26,.
Cc1ccc(OCCOCCn2cnc3ccccc3c2=O)c([N+](=O)[O-])c1,0.9,0.5,1.7,10,1,14,.
COc1ccc(NC(=S)N(CCCN2CCC(C)CC2)Cc2cccs2)cc1Cl,1,1.1,-5.2*,1,1.1,0,0.055*
COC(=O)Cc1c(C)c2ccc(OCC(=O)N(C)C)cc2oc1=O,1,1.1,1.4*,-1,1,4,0.071
COC(=O)C1CCN(c2ccc(Cl)nn2)CC1,0.9,1,-0.44,3,1,13,.
Cc1ccc(O)c(CNc2cccc3cccnc23)c1,0.6,0.4,-1.8,17,0.7,39,.
Cc1cc(N2CCN(C)CC2)ccc1NC(=O)c1cccc(S(=O)(=O)N2CCc3ccccc3C2)c1,1.5,1.1,.,-3,1.1,-45,.
COc1ccc(CNC(=O)C(c2ccco2)N(C(=O)CNS(=O)(=O)c2ccccc2)c2ccccc2C)cc1 (centres undefined),0.8,0.9,-5*,3,0.9,22,0.045*
CCOC(=O)N1CCN(C(=O)/C(=C/c2cccs2)NC(=O)c2cccs2)CC1,1.1,1.1,-0.097,4,1,-7,.
CC(=O)N1CCN(C2=NC(=O)/C(=C\c3cccs3)S2)CC1,1,0.9,-6.7*,11,1,2,0.083
Cc1cc(C)cc(OCCNC(=O)C(C)N2C(=O)c3ccccc3C2=O)c1 (centres undefined),0.8,1,2.4*,0,1,16,0.083
CC(C)(C)c1ccc(C(=O)NNc2ccc(F)cc2F)cc1,.,.,-0.85,.,.,.,.
COC(=O)C/C=C/[C@@H](C)[C@@H](/C=N/OCC[C@@H]1C=C[C@H](OC(C)=O)[C@@H](COC(C)=O)O1)NS(=O)(=O)c1ccc(C)cc1,1,1.1,0.73,6,1.1,0,.
CCc1nc2ccccc2n1CC1CC1(Cl)Cl (centres undefined),1,0.9,-0.36,10,1,3,.
CCOC(=O)COn1c(=O)c(-c2cccs2)[n+]([O-])c2ccccc21,0.8,0.7,-4.2*,1,0.8,15,0.059*
c1nnc(NC2=NCCC2)s1,0.9,1,1.6*,14,0.9,7,0.078
CC1=NOC(=O)/C1=C\c1ccc(-c2cc(Cl)ccc2Cl)o1,1,1,-3.7*,4,0.9,2,?
Cc1c(CCCN)c2ccccc2n1Cc1ccccc1,.,.,-2.9*,8,.,.,0.05*
CC(OC(=O)CCc1nc2ccccc2c(=O)[nH]1)C(=O)c1ccc(C(C)(C)C)cc1 (centres undefined),0.9,1,-0.4,10,0.8,11,.
CC(=O)NN1C(=O)/C(=C\c2ccc(Br)o2)SC1=S,0.9,0.8,-4.1*,-1,1,11,0.055*
CCN(CC)c1ccc2cc(C#N)c(=O)oc2c1,1.1,1,.,5,1,-8,0.046*
N#CC1=C(N)C(C#N)(C#N)[C@H](c2ccncc2)[C@H]2CC3(CC=C12)OCCO3,0.9,0.6,-3.8*,12,1,14,?
COc1ccc(C(=O)Nc2cc(C(C)=O)c(C)oc2=O)cc1,0.9,1.6,0.9,-4,1.6,8,.
CN(CC(=O)Nc1ccc(C(N)=O)cc1)CC(=O)Nc1ccccc1Br,.,.,6.1*,.,.,.,0.075
SMILES,Diaph act CS,PMI act satM6P,ROMK primary,G6PDH counter,PMI activator,Diaphorase inh,ROMK hit retest
CC(C)c1cc(=O)oc2c3c4c(cc12)CCCN4CCC3,0.5,1.1,.,-7,1.3,46,0.054*
COc1ccc(/C=N/N2CCN(c3ccccc3OC)CC2)cc1OC,0.9,0.9,.,-18,0.9,12,.
COc1ccccc1C(=O)Nc1ccc2c(c1)nc1n2CCN(Cc2ccccc2)C1,0.9,1.4,0.59,-13,1.5,7,.
O=C(CSc1nnc(-c2ccccn2)n1Cc1ccccc1)N1CCOCC1,0.9,1,0.00021,10,0.9,11,.
Cc1nn(-c2ccccc2)nc1C(=O)NNC(=O)c1ccc(C(F)(F)F)cc1,.,.,1.6,.,.,.,.
CCCn1c(N)cc(=O)n(C)c1=O,1,1.1,0.006,-1,1,3,.
O=C(CCCN1C(=O)/C(=C/c2cccc(Br)c2)SC1=S)Nc1ccccn1,0.9,1,.,-56,0.9,7,.
COc1ccc(S(=O)(=O)N2CCC(C(=O)Nc3c(F)cccc3F)CC2)cc1,0.9,0.9,.,8,1,9,0.073
O=c1c(-c2ccco2)[n+]([O-])c2ccccc2n1OCc1ccccc1[N+](=O)[O-],0.7,0.8,0.53,-8,0.9,32,.
Cc1ccc(S(=O)(=O)NC(CC(=O)NCc2ccco2)c2ccco2)cc1 (centres undefined),1,0.9,2.8*,2,1,-3,?
Cc1oc(-c2ccccc2F)nc1CN1CCC(C(=O)NC2CCCCCCC2)CC1,0.9,0.9,-4.6*,5,0.9,10,0.058*
CC12CCC(C(=O)NCc3ccc(F)cc3)(OC1=O)C2(C)C (centres undefined),0.9,1,-0.59,9,1,6,.
CC(=O)/C=C(\C)Nc1c(C)n(C)n(-c2ccccc2)c1=O,1,1,1.8*,9,1.1,2,?
c1ccc(CCNc2ncnc3ccccc23)cc1,1,0.9,-3.7*,5,1,-2,0.076
CCOc1ccc(NC(=O)CCN2CCN(S(=O)(=O)c3cc(Cl)ccc3OC)CC2)cc1,0.8,0.9,-2.4*,-23,0.9,16,0.062*
CC(=C/c1ccccc1)/C=C1/SC(N2CCOCC2)=NC1=O,0.9,1,.,4,1,6,0.053*
C=CCOC(=O)C1=C(C)OC(N)=C(C#N)C1c1c(C)nn(-c2ccccc2)c1Cl (centres undefined),0.8,0.9,-4*,11,0.9,16,0.059*
CC1CCCCN1CCCNC(=O)c1ccc2c(=O)n(CCc3ccccc3)c(=O)[nH]c2c1 (centres undefined),0.8,1,-3*,-3,1,17,?
CC1CC(C)CN(c2ccc(C(=O)NCc3ccc4c(c3)OCO4)cc2[N+](=O)[O-])C1 (centres undefined),0.9,0.9,1.1,-1,0.9,12,.
O=C(/C=C/c1cccs1)c1ccc(N2CCOCC2)cc1,1,1,2.5*,-2,1.1,3,0.076

# Screening data from PubChem BioAssay.
